KCNQ1 pot: potentiators or activators of human KCNQ1 potassium channel; P51787; B-score at 10 µM; CHO-K1 KCNQ1, thallium flux FluxOR fluorescence; stronger effect = higher value; 310,000 compounds, 0.35% hits;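 active = fluorescence ratio B-score, a plate-corrected score, at least three library SD, with initial intensity B-score within 5 SD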
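Assay system: CHO-K1 cells stably expressing KCNQ1; Medium: assay buffer with matched DMSO; Also added: K+/Tl+ depolarizing stimulus; Dosing: single dose; Timing: dye 90 min, compound 20 min, room temperature; Measured by: kinetic FluxOR thallium fluorescence, 10-s 1-Hz baseline, 110-s post-stimulus read; Read-out: peak-minus-minimum fluorescence over initial fluorescence, negative-control normalized, B-scored.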
KCC2 mod: modulates chloride dependent transport by human KCC2 | AID 1456 | B-score of Tl+ flux slope (higher = more flux/activation; lower = inhibition) at 10 µM | KCC2 cells, thallium flux FluoZin-2 fluorescence | Q9H2X9 | 190,000 compounds, 2.2% hits;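 active = thallium flux slope and its plate-corrected score both differing from the plate sample mean at a set confidence after two filtering rounds, in either direction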;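 note: slope of fluorescence scaled to starting intensity during 10 to 20 s after thallium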
KCNK3 inh: human KCNK3 channel inhibition, primary screen; O14649; 340,000 compounds, 0.84% hits; CHO-KCNK3 thallium flux, FluxOR fluorescence; stronger effect = lower value; B-score at 10 µM;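 active = B-score under library mean minus 4 SD, starting fluorescence ratio at most library mean plus 5 SD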;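 note: more negative B-score means stronger inhibition of thallium flux through KCNK3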
KCNK9 block: blocks the human KCNK9 two-pore domain potassium channel; Q9NPC2; HEK293 KCNK9, FluxOR thallium flux fluorescence; stronger effect = lower value; B-score at 10 µM; 310,000 compounds, 1.2% hits; AID 488922;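 active = ratio B-score over 3 SD below the library mean, with starting fluorescence within 5 SD of its mean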;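 note: negative B-score means less thallium flux so channel inhibition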
KCNQ1 block: inhibitors of human KCNQ1 potassium channel; P51787; CHO-K1 KCNQ1, FluxOR thallium flux fluorescence; stronger effect = higher value; B-score at 10 µM; 310,000 compounds, 1.3% hits; AID 2642;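 active = compounds whose thallium flux B-score, printed positive for inhibition, exceeds three library SD while starting fluorescence stays within three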;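 note: channel opened by potassium depolarization with thallium stimulus after 20 min compound exposure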
hERG protect: hERG (human) protection from proarrhythmic block; Q12809; CHO-hERG, FluxOR thallium flux, dofetilide IC70 present; AID 1511; 310,000 compounds, 0.51% hits; activation (rescue from dofetilide block), less the hit threshold, % at 10 µM;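 active = activation above the mean of controls blocked by dofetilide plus 5 SD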;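 note: thallium influx through hERG after potassium depolarization seen as dye fluorescence rise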
Starred values were filed as active, the others as inactive; i = inactive; · = no result given. A selection: hits, their analogues and other compounds. The true share with any hit is near 4.1%.

SMILES	KCNQ1 pot	KCC2 mod	KCNK3 inh	KCNK9 block	KCNQ1 block	hERG protect
O=C(Cn1c(=O)[nH]c2ccsc2c1=O)NC1CCCCCC1	i	-4.69*	i	i	i	-13.2
COc1c(C)cc(C(=O)C2CCCN(C(=O)c3ccoc3)C2)cc1C (centres undefined)	i	·	i	i	i	-11.7
CC1(C)Cc2cccc(OCC(=O)Nc3ccccc3N3CCOCC3)c2O1	i	·	i	i	i	-8.9
Cc1ccccc1NC(=S)NCCC(c1ccccc1)c1ccccc1	i	0.247	i	i	7*	-6.3
O=C(O)c1ccc(Cn2cc(C(F)(F)F)ccc2=O)cc1	i	0.346	i	i	i	-13.1
COC(=O)c1ccccc1NC(=S)NC(=O)COc1ccccc1	i	·	i	i	i	-13.8
COc1ccc(CNCCC(c2ccc(F)cc2)c2ccc(OC)cc2)cc1 (centres undefined)	i	-0.234	i	i	7*	-22.1
O=C(NCc1ccncc1)c1cc(C(=O)C2CCCCC2)c[nH]1	i	-0.628	i	i	i	6.2*
CCOc1ccccc1C(=O)N(C)CC(=O)Nc1ccc(OC)cc1	i	·	i	i	i	-6.5
O=C(CN1CCCN(S(=O)(=O)c2ccc(Br)s2)CC1)Nc1ccc(Cl)cc1	i	·	-9.34*	i	i	-11.7
Nc1nonc1C(=O)NCCN=Cc1cc(Cc2ccccc2)cc(Br)c1O	i	·	i	i	i	-13.3
Cc1[nH]n(-c2nc(-c3ccc(Cl)cc3)cs2)c(=O)c1N=Nc1ccc(O)cc1	i	-0.125	i	i	8*	-7.9
CCc1ccc(OCC(=O)N/N=C/c2cc([N+](=O)[O-])ccc2N2CCCCCC2)cc1	i	1.16	i	-6.72*	i	-8.7
CCCCN(CCCC)C(=S)NC(=O)c1ccccc1Cl	57*	64.8*	i	i	i	64.6*
Cc1ccccc1CSCC(=O)Nc1ccccc1F	i	·	i	i	i	-17.6
CC(CC(=O)Nc1ccc(Cl)c([N+](=O)[O-])c1)c1ccccc1 (centres undefined)	i	-0.465	i	i	10*	-16.1
COc1ccc2cc(CCNC(=O)c3cccs3)c(=O)[nH]c2c1	i	-0.411	i	i	i	-1.3
COc1cc(NC(=S)Nc2ccccn2)c(OC)cc1Cl	i	2.12	i	i	i	-8.0
CC(NC(=O)COC(=O)c1ccc2c(c1)OCCO2)c1ccccc1 (centres undefined)	·	·	i	·	·	·
CC(=NC1CCCC1)c1c(C)[nH]n(-c2nc3ccccc3s2)c1=O	i	0.841	i	i	i	6.2*
CCCCOc1cc(=O)[nH]c(=O)[nH]1	i	·	i	i	i	4.7*
NC(=O)C1CCN(C(=O)CSc2nc3ccccc3s2)CC1	i	-0.71	i	i	i	5.6*
CN(C)CC/C=C1/c2ccccc2Sc2c(O)cc(Cl)cc21	i	0.508	i	i	i	-15.5
CC1CCCCC1n1c(=S)[nH]c2ccccc2c1=O (centres undefined)	19*	187*	i	i	i	1.0
O=C(CNC(=O)c1ccccc1)OCC(=O)c1c[nH]c2ccccc12	·	·	i	·	·	·
SMILES	KCNQ1 pot	KCC2 mod	KCNK3 inh	KCNK9 block	KCNQ1 block	hERG protect
C/C(O)=c1/c(=O)nc2cccc3c2=c1c1ccccc1c3=O	i	·	i	i	i	-2.0
COc1ccc(NS(=O)(=O)c2cc(OC)ccc2OC)cc1	i	·	i	i	i	-3.8
CCCCN(CCCC)C1=Nc2ccccc2N/C1=C(/C#N)C(=O)OCC	i	0.282	i	i	7*	-7.5
COc1cccc(/C=N/n2c(SC)nnc2-c2ccccc2)c1O	15*	·	i	i	i	1.5
O=C(Nc1ccc(C(F)(F)F)cc1)c1ccccc1	·	·	i	·	·	·
Cc1nc(CCNC(=O)CC2C(=O)NCCN2Cc2ccccc2)sc1C (centres undefined)	i	·	i	i	i	-8.4
Cc1ccc(CNC(=O)CCS(=O)(=O)c2ccc3c(c2)NC(=O)CS3)cc1	i	·	i	i	i	-4.0
S=c1[nH]ncn1NCc1cccc(Br)c1	i	·	i	i	i	-9.0
O=[N+]([O-])c1ccc(CNc2cccc(Cl)c2)s1	i	·	i	i	6*	-7.0
NC(=S)N/N=C/c1cn(-c2ccccc2)nc1-c1cccnc1	i	1.21	i	i	i	-8.0
O=C(NCCN1CCOCC1)c1cc(-c2ccccc2Cl)on1	i	·	i	i	i	5.1*
COc1cccc(C(=O)NNC(=O)C(=O)Nc2cccc3ccccc23)c1	36*	·	i	i	i	42.5*
Nn1c(SCC(=O)NCCc2ccc(F)cc2)nnc1C1CCCCC1	·	·	i	·	·	·
CCCCC(CC)C(=O)Nc1ncc([N+](=O)[O-])s1 (centres undefined)	i	-3.3	i	i	i	-17.1
Cn1c(=O)c2nc3ccccc3nc2n(C)c1=O	10*	0.327	i	i	i	-19.2
COc1ccc(/C=C2\SC(=O)N(CC(=O)NCCCn3ccnc3)C2=O)cc1	i	·	i	i	7*	-7.3
CCN(CC(=O)Nc1c(F)cccc1F)C(=O)c1cccc(-n2cnnn2)c1	·	·	i	·	·	·
O=C(c1ccncc1)c1nccn1-c1ccccn1	i	·	i	i	i	-1.9
O=C(NN1C(=O)/C(=C/c2ccc(O)c([N+](=O)[O-])c2)SC1=S)c1ccccc1Cl	i	-0.53	i	i	7*	-12.3
C[C@@H](CC#N)CN1CC[C@H](C(C)(C)C)CCC1=O	i	·	i	i	i	5.0*
COC(=O)c1ccc(OC(=O)CCN2c3ccccc3Sc3ccccc32)cc1	i	-0.825	i	-7.51*	i	-11.2
COC(=O)C1=C(C)N(CCCC(=O)O)C(=O)NC1c1ccc(Cl)cc1 (centres undefined)	i	·	i	i	i	-1.9
O=C(O)COc1ccccc1/C=N/NC(=O)c1cccc(S(=O)(=O)N2CCOCC2)c1	i	0.25	i	i	i	5.4*
COc1ccc(NC(=O)CN(C)C(=O)CSCC(=O)Nc2ccc(C)cc2)cc1	i	·	i	i	i	-6.3
O=C(COc1ccccc1)Nc1cccc(-c2nnc(-c3ccccc3)o2)c1	i	·	i	i	i	-6.7
CC(C)COc1ccc(-c2nn(-c3ccccc3)cc2/C=C2/SC(=S)N(CC(=O)O)C2=O)cc1	8*	·	i	i	i	-5.3
COc1ccc(N=Cc2c(O)[nH]c3ccccc23)cc1	i	-1.28	i	i	i	0.5
